Test results reported in article PMC3267898 (The Journal of antibiotics, 2011).

Target: 20S proteasome (Homo sapiens, UniProt P28072+P28074+Q99436)
Test: Proteasome-Glo luminescent assay in MCF-7 cells
Format: cell-based
Conditions: MCF7, read-out: % Inhibition of 20S Proteasome / 20 μg/mL
How it was run: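 MCF-7 cells grown at 37°C, 5% CO2 in RPMI 1640 with 10% FBS, penicillin and streptomycin. Log-phase cells trypsinized, washed extensively, seeded at 7,500/well, incubated overnight. Test compound added in DMSO (final 0.2%), 2 h at 37°C. Luminescent read-out of proteasome chymotrypsin-like, trypsin-like or caspase-like activity. % inhibition versus solvent control. Bortezomib (5, 25 nM) was the positive control.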

Compound `COC(=O)c1cccc(O)c1C(=O)c1c(O)cc(C)cc1O` [compound 1, moniliphenone] has an inhibition at 20 µg/mL of 1%.
`COC(=O)[C@]12Oc3c(c(O)cc4c3[C@@H]3C=C[C@]5(C4)C(=C(O)c4c(O)cc(C)cc4[C@@H]5OC(C)=O)C3=O)C(=O)[C@]1(O)C(=O)C=C[C@@H]2O` [compound 2, acremoxanthone D] showed an inhibition at 20 µg/mL of 58%.
